STAT3 inh = reduces IL-6 driven STAT3 reporter signal. U3A cells, IL-6 STAT3-luciferase reporter, luminescence; host cell line lacks STAT1. inhibition, % at 5.5 µM. actives 0.89% (n = 190,000). AID 862;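 active means inhibition above the mean inhibition across all screened compounds plus 3 SD, cut at about 44% in these data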;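 further: 0% = DMSO only wells and 100% = 100 µM nifuroxazide control wells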
STAT1 inh-1 = inhibitors of IFN-gamma induced STAT1 signaling. NIH 3T3 STAT1-luciferase reporter, luminescence. actives 0.35% (n = 200,000). inhibition, % at 5.5 µM;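 active means inhibition above a set limit, the mean inhibition across all tested compounds plus 3 SD, cut at about 34% in these data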;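 further: 0% = IFN-gamma with DMSO and 100% = IFN-gamma with 300 µM nifuroxazide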
STAT1 act = increases IFN-gamma driven STAT1 reporter signal. NIH 3T3 STAT1-luciferase reporter, luminescence; 100% = IFN-gamma alone, no compound. activation (% of control), % at 5.5 µM. actives 2.6% (n = 200,000). AID 932;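 active means activation above the screen-wide mean activation plus 3 SD, cut at about 130% in these data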;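 further: raw ratio to IFN-gamma control signal so 100% means no change and 0% no light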
STAT3 activator = increases IL-6 driven STAT3 reporter signal; AID 871; activation (% of control), % at 5.6 µM; actives 0.91% (n = 190,000); U3A cells, IL-6 STAT3-luciferase reporter, luminescence; 100% = signal with IL-6 EC80 alone;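 active means activation above the screen-wide mean of compound activation plus 3 SD, cut at about 130% in these data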;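 further: 0% = background luminescence of wells with medium and substrate only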
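system = STAT3-luciferase reporter U3A cells | reagent = IL-6 stimulus at 33 ng/mL final | timing = 1 h compound pre-exposure, 6 h IL-6 stimulation, 37 °C | measured by = luminescence | evaluation = % activation versus median of IL-6-stimulated wells | control set = IL-6-only wells as 100% reference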
STAT1 inh-2 = confirmation of STAT1 signaling inhibitors; inhibition, % at 5.5 µM; shares compounds with STAT1 inh-1; NIH 3T3 STAT1-luciferase reporter, IFN-gamma, luminescence; actives 55% (n = 200);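 active means triplicate mean inhibition exceeding the hit cutoff computed for the primary STAT1 screen, cut at about 35% in these data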;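 further: 0% = DMSO with IFN-gamma and 100% = 300 µM nifuroxazide with IFN-gamma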
NFkB inh = NF-kappaB inhibition in STAT1 inhibitor counter-screen. shares compounds with STAT1 inh-1. inhibition, % at 5.7 µM. actives 30% (n = 200). HEK293T NF-kB luciferase reporter, TNF-alpha induced, luminescence. AID 1303;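 active means inhibition above the mean of solvent-only control wells plus 3 SD of those wells, cut at about 15% in these data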;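 further: 0% = DMSO with TNF-alpha and 100% = MG-132 control with TNF-alpha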
STAT3 inh 2 = counter-screen for STAT1 inhibitors: STAT3 inhibition; shares compounds with STAT1 inh-1; U3A cells, IL-6 STAT3 luciferase reporter, luminescence; cells lacking STAT1; actives 20% (n = 200); inhibition, % at 5.7 µM; AID 1310;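 active means inhibition above the mean of solvent-only control wells plus 3 SD, set per campaign, cut at about 25% in these data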;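 further: 0% = IL-6 plus DMSO and 100% = IL-6 plus nifuroxazide control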
* hit, by the source's call; x = no result shown. In the library only some 4.3% were active in any assay of this set; here they are far more common.

SMILES | STAT3 inh | STAT1 inh-1 | STAT1 act | STAT3 activator | STAT1 inh-2 | NFkB inh | STAT3 inh 2
CCOC(=O)/C(=C/C=C1\Sc2cc(C)c(C)cc2N1CC)C(C)=O | 22 | 40* | 62 | 85 | 40* | -1 | 27*
O=C(CN1CCC(NC(=O)c2ccco2)CC1)Nc1cccc2ccccc12 | -3 | 4 | 96 | 103 | x | x | x
Cc1cc(C)n(Cc2ccc(NC(=O)c3nn(C)cc3[N+](=O)[O-])cc2)n1 | 31 | 0 | 100 | 77 | x | x | x
O=C(c1ccc(Cl)cc1)N1CCN(c2ccnc3cc(Cl)ccc23)CC1 | 14 | 48* | 55 | 90 | 47* | 11 | -6
CC(=O)c1cccc(NC(=S)NC(=O)C(C)C)c1 | 1 | -6 | 105 | 100 | x | x | x
O=C(CSc1nc2ccccc2c(=O)[nH]1)c1ccc(O)cc1O | 3 | 64* | 40 | 100 | 43* | 6 | 0
Cc1ccc(/C=C2/SC(=S)N(CCCC(=O)Nc3ccc(O)cc3)C2=O)cc1 | 23 | 40* | 62 | 84 | 39* | 54* | 10
c1ccc(CN2CCN(c3ncnc4c3[nH]c3ccccc34)CC2)cc1 | 8 | 41* | 63 | 103 | 48* | 22* | 16
CCOC(=O)N1CCN(C(=O)c2ccc(CSc3ccc(Cl)cc3)cc2)CC1 | 18 | 38* | 65 | 88 | 39* | 10 | 24
CC(=O)Nc1ccc(N=NN2CCOCC2)cc1 | -11 | -19 | 117 | 110 | x | x | x
CCOC(=O)C(=CNc1cc(C)nn1-c1ccc(Cl)cc1)C(=O)OCC | 2 | 59* | 46 | 104 | 55* | 17* | 1
COc1cccc(N2CCN(c3ncnc4c3[nH]c3ccccc34)CC2C)c1 (stereo unspecified) | 23 | 35* | 69 | 84 | 46* | 25* | 37*
CS(=O)(=O)c1nc(-c2ccco2)cc(C(F)(F)F)n1 | 4 | 39* | 64 | 103 | 40* | -15 | -6
CC1CCN(c2ccccc2NC(=S)NC(=O)C(C)(C)C)CC1 | -2 | 2 | 98 | 108 | x | x | x
O=C(c1ccccc1)c1cccs1 | 8 | 2 | 97 | 97 | x | x | x
O=C(O)CCC(=O)Nc1ccc(Sc2ccc([N+](=O)[O-])cc2)cc1 | -2 | -6 | 105 | 99 | x | x | x
Cc1ccc(Nc2cnn(C34CC5CC(CC(CC(=O)O)(C5)C3)C4)c(=O)c2Cl)cc1C | 1 | 2 | 98 | 97 | x | x | x
O=C(c1cc(COc2ccc3ncccc3c2)on1)N1CCC(O)CC1 | 23 | 12 | 88 | 83 | x | x | x
O=C(Oc1ccccc1)c1ccc(COC(=O)c2cnccn2)cc1 | -3 | 3 | 97 | 103 | x | x | x
CN1CCN(Cc2nc3ccccc3c(=O)n2Cc2nc(-c3ccccc3F)cs2)CC1 | -2 | 50* | 55 | 98 | 51* | 6 | -9
O=C(Cc1ccccc1)Nc1ccc(NC(=O)C2CCCCC2)nc1 | 2 | -1 | 100 | 100 | x | x | x
Cc1ccc2[nH]c3c(N4CCN(Cc5ccccc5)CC4)ncnc3c2c1 | 30 | 36* | 67 | 79 | 40* | 9 | 16
COc1ccc(-c2noc(C(=O)NCc3ccc(F)cc3)n2)cc1OC | 0 | 1 | 97 | 107 | x | x | x
CC(C)(/C=N/NC(=O)CSCc1ccccc1Cl)CCC#N | 1 | -8 | 107 | 103 | x | x | x
Cc1nn(CC(=O)Nc2nnc(C(C)C)s2)c(=O)c2ccccc12 | 9 | -2 | 100 | 95 | x | x | x
SMILES | STAT3 inh | STAT1 inh-1 | STAT1 act | STAT3 activator | STAT1 inh-2 | NFkB inh | STAT3 inh 2
COc1ccc(-n2cc(-c3ccccc3)c3c(N4CCOCC4)ncnc32)cc1 | 25 | 44* | 58 | 81 | 28 | 2 | -60
COc1cccc(CNCc2cccnc2)c1OCc1ccccc1 | -2 | -2 | 100 | 106 | x | x | x
COc1cc(NC(=O)CSc2ncnc3c2cnn3Cc2ccccc2)cc(OC)c1 | 21 | 6 | 94 | 87 | x | x | x
COc1ccc(-n2c(-c3ccc(Br)cc3)c[n+]3c2CCCCC3)cc1 | 27 | 40* | 62 | 78 | 32 | -5 | 22
O=C1C2C(c3ccccc3)C=CC(c3ccccc3)C2C(=O)N1c1ccccn1 (stereo unspecified) | 11 | 3 | 98 | 93 | x | x | x
Cc1cc(C(=O)COC(=O)CNC(=O)c2ccccc2)c(C)n1CC1CCCO1 (stereo unspecified) | 28 | 37* | 65 | 79 | -49 | -3 | -15
CN1CCN(Cc2nc3ccccc3c(=O)n2Cc2nc(-c3cccc([N+](=O)[O-])c3)cs2)CC1 | -10 | 62* | 42 | 118 | 38* | 3 | -7
CCOC(=O)c1sc(NC(=O)/C=C/c2c(F)cccc2Cl)nc1C | -10 | 1 | 99 | 112 | x | x | x
CCn1c(O)c(/C=N/NC(=O)c2ccncc2)c(=O)n(CC)c1=S | 8 | 61* | 45 | 95 | 60* | 1 | -46
CCC(/C=C1\Sc2ccc(OC)cc2N1CC)=C\c1sc2ccc(OC)cc2[n+]1CCCS(=O)(=O)[O-] | 35 | 41* | 62 | 74 | 30 | -6 | 8
Cc1ccccc1-c1noc(N)c1C#N | 3 | 35* | 68 | 100 | 42* | -4 | 2
C=CCOC(=O)C1=C[C@@H](c2cn(C(C)=O)c3ccccc23)C[C@@H](OCCCCO)O1 | x | 34 | 70 | x | 11 | -5 | -68
CN(C)Cc1nc2ccccc2c(=O)n1Cc1nc(C(C)(C)C)cs1 | 22 | 53* | 52 | 89 | 30 | 2 | 7
COc1ccccc1-c1cc(C(F)(F)F)nc(S(C)(=O)=O)n1 | 10 | 40* | 63 | 90 | 44* | -8 | -33
CN1CCN(Cc2nc3ccccc3c(=O)n2Cc2nc(-c3ccc4ccccc4c3)cs2)CC1 | -1 | 45* | 59 | 100 | 40* | -2 | 3
O=C1CCc2ccc(NS(=O)(=O)c3ccc(F)cc3)cc2N1 | 6 | 5 | 93 | 97 | x | x | x
CCCc1cc(=O)n2[nH]c(-c3ccc(C)cc3)cc2n1 | -7 | -21 | 118 | 110 | x | x | x
CCCCN1C=CC(=C2N=c3cccc([N+](=O)[O-])c3=N2)C=C1 | -5 | -13 | 111 | 104 | x | x | x
COc1ccc(/C=N/Nc2ccc(C(=O)O)cc2)cc1Br | 42 | 61* | 42 | 66 | -56 | 49* | -137
Cc1nc2ncccn2c1-c1csc(Nc2ccc(O)cc2)n1 | 30 | 45* | 57 | 77 | 42* | 9 | 32*
O=S(=O)(c1ccc(-c2cn3ccccc3n2)cc1)N1CCOCC1 | 13 | -6 | 106 | 95 | x | x | x
